Legend:
[1] = target: Epidermal growth factor receptor (Homo sapiens, UniProt P00533); test: Inhibition of tyrosine phosphorylation activity of the epidermal growth factor receptor (EGFR) tyrosine kinase from human A-431 carcinoma cell-shed membrane vesicles
[2] = target: Epidermal growth factor receptor (Mus musculus, UniProt Q01279); test: Inhibition of epidermal growth factor receptor (EGFR-mediated tyrosine autophosphorylation in mouse fibroblasts.
Summary of the method: (§1)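 Confluent Swiss 3T3 fibroblasts were pretreated 2 h with graded compound concentrations, then stimulated 5 min with EGF or PDGF. Monolayers were lysed in boiling Laemmli buffer and resolved on 4–20% SDS gels. Blots were probed with antiphosphotyrosine antibody (1 μg/mL) and [¹²⁵I]protein A, and receptor autophosphorylation was quantified by densitometry. IC50 is 50% inhibition of autophosphorylation.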

Swiss 3T3 (Mus musculus) = test: Inhibition of Swiss 3T3 Mouse fibroblast proliferation
[3] = target: Platelet-derived growth factor receptor (Mus musculus, UniProt P05622+P26618); test: Inhibition of PDGF receptor autophosphorylation in mouse fibroblasts; format: protein-complex assay; summary of the method: as §1
KG-1 = test: Inhibition of kg1A acute myelogenous leukemia cell proliferation; format: functional, cell-based; settings: Homo sapiens
Summary of the method: (§2)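 Cells kept in dMEM/F12 (50:50) with 10% fetal bovine serum. 2 × 10⁴ cells were seeded into wells holding compound dilutions in DMSO and exposed for 72 h at 37 °C under 5% CO₂. Growth was read by electronic cell count. IC50 is the concentration giving 50% growth inhibition, as the mean of two separate duplicate determinations.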

K562 = test: Inhibition of K562 chronic myelogenous leukemia cell proliferation; format: functional, cell-based; settings: Homo sapiens; summary of the method: as §2
A-431 = test: Inhibition of A431 human epidermoid carcinoma cell proliferation; format: functional, cell-based; summary of the method: as §2

Epidermal growth factor receptor (Homo sapiens, UniProt P00533), sequence (P00533 whole entry): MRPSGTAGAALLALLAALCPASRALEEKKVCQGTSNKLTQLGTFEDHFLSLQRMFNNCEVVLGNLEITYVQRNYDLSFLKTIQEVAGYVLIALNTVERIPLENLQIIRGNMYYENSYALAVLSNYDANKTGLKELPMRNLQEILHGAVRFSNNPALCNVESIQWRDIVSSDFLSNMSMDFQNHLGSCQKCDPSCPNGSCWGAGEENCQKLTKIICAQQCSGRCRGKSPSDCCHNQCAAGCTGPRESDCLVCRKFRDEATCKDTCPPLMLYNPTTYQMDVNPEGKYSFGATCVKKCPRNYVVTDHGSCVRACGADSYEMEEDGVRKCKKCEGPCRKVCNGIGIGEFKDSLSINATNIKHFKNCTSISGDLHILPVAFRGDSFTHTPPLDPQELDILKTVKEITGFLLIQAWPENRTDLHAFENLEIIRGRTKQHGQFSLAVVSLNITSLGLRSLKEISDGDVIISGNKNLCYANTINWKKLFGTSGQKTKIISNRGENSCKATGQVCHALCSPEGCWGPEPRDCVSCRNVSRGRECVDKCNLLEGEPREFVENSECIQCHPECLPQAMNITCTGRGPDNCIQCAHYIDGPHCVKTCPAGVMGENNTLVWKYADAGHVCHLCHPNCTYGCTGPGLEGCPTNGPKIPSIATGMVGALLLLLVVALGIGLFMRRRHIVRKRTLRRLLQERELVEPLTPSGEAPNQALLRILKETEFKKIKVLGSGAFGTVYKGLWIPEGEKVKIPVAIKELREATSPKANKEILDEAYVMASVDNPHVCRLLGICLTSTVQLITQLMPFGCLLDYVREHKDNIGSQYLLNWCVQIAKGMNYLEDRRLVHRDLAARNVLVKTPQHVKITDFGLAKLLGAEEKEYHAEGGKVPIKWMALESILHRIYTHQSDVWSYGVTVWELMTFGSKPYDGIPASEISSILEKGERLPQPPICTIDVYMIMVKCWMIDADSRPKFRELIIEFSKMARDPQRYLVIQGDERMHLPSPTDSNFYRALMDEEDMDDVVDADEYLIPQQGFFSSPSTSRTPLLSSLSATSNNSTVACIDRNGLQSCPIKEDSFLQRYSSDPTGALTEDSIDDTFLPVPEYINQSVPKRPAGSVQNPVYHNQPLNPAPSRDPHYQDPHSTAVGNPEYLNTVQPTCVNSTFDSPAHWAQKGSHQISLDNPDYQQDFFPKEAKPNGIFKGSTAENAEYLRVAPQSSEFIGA
Epidermal growth factor receptor (Mus musculus, UniProt Q01279), sequence (Q01279 whole entry): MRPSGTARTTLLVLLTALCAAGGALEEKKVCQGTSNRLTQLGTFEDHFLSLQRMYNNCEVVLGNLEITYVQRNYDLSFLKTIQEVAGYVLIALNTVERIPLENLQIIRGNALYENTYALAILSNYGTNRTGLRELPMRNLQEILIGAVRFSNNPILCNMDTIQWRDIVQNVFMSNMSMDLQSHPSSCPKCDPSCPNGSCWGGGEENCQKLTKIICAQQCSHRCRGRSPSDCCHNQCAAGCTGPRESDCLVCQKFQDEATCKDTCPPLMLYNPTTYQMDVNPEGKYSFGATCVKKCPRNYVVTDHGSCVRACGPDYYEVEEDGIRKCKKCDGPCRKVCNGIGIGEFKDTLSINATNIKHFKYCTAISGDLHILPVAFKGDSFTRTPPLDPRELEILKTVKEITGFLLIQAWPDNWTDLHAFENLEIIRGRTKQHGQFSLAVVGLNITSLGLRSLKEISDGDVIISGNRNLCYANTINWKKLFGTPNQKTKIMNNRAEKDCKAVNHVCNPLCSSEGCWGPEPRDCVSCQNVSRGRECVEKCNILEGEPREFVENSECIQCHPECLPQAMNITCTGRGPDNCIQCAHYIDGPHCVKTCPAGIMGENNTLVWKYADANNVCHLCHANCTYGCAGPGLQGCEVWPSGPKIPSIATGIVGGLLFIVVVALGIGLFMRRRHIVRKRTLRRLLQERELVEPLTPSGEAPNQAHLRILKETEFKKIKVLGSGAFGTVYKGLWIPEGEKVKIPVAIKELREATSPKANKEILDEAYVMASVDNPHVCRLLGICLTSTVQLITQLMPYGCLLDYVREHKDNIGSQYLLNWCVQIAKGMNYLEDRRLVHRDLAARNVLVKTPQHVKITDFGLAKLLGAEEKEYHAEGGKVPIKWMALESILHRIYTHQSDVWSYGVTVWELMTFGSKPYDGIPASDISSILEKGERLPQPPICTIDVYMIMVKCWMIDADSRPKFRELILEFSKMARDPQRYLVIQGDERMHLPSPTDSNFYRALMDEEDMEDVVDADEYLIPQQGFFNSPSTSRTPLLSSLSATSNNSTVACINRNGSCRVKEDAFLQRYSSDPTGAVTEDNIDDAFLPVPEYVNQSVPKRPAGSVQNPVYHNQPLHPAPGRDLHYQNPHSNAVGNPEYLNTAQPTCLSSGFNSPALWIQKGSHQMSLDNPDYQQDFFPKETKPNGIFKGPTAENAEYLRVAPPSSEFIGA

| SMILES | IC50 [1] [µM] | IC50 (Swiss 3T3 (Mus musculus)) [µM] | further results |
| --- | --- | --- | --- |
| Cn1c(SSc2c(C(=O)Nc3ccccc3)c3cccnc3n2C)c(C(=O)Nc2ccccc2)c2cccnc21 | – | 10 | IC50 [2]: > 25 µM; IC50 [3]: > 25 µM |
| CSc1c(C(=O)Nc2ccccc2)c2ccccc2n1C | > 100 | – | – |
| Cn1c(SSc2c(C(=O)Nc3ccccc3)c3cccc(Cl)c3n2C)c(C(=O)Nc2ccccc2)c2cccc(Cl)c21 | > 100 | – | – |
| Cn1c(SSc2c(C(=O)Nc3ccccc3)c3cc(F)ccc3n2C)c(C(=O)Nc2ccccc2)c2cc(F)ccc21 | > 100 | – | – |
| CN1C(=S)C(C)(C(=O)Nc2ccccc2)c2ccccc21 (centres undefined) | > 100 | – | – |
| COc1ccc2c(C(=O)Nc3ccccc3)c(SSc3c(C(=O)Nc4ccccc4)c4ccc(OC)cc4n3C)n(C)c2c1 | – | 17 | IC50 [3]: > 100 µM |
| Cc1cccc2c1c(C(=O)Nc1ccccc1)c(SSc1c(C(=O)Nc3ccccc3)c3c(C)cccc3n1C)n2C | > 100 | 4 | – |
| Cn1c(SSc2c(C(=O)Nc3ccccc3)c3cc([N+](=O)[O-])ccc3n2C)c(C(=O)Nc2ccccc2)c2cc([N+](=O)[O-])ccc21 | 5 | – | – |
| CN1C(=S)C(C(=O)Nc2ccccc2)c2cc(Cl)ccc21 (centres undefined) | > 100 | – | – |
| Cn1c(SSc2c(C(=O)Nc3ccccc3)c3cc(C(F)(F)F)ccc3n2C)c(C(=O)Nc2ccccc2)c2cc(C(F)(F)F)ccc21 | > 100 | – | – |
| Cc1ccc2c(C(=O)Nc3ccccc3)c(SSc3c(C(=O)Nc4ccccc4)c4ccc(C)cc4n3C)n(C)c2c1 | > 100 | 96 | – |
| CN1C(=S)C(C(=O)Nc2ccccc2)c2ccccc21 (centres undefined) | – | 64 | IC50 (KG-1): 38 µM; IC50 [2]: > 100 µM; IC50 (K562): 32 µM; IC50 [3]: 17 µM; IC50 (A-431): 15 µM |
| Cc1cccc2c(C(=O)Nc3ccccc3)c(SSc3c(C(=O)Nc4ccccc4)c4cccc(C)c4n3C)n(C)c12 | > 100 | – | – |
| CC(=O)Oc1ccc2c(C(=O)Nc3ccccc3)c(SSc3c(C(=O)Nc4ccccc4)c4ccc(OC(C)=O)cc4n3C)n(C)c2c1 | > 100 | – | – |
| Cn1c(SSc2c(C(=O)Nc3ccccc3)c3ccc(Cl)cc3n2C)c(C(=O)Nc2ccccc2)c2ccc(Cl)cc21 | > 100 | – | – |
| COc1cccc2c(C(=O)Nc3ccccc3)c(SSc3c(C(=O)Nc4ccccc4)c4cccc(OC)c4n3C)n(C)c12 | – | 24 | IC50 [2]: > 100 µM; IC50 [3]: > 100 µM |
| Cn1c(SSCc2ccccc2)c(C(=O)Nc2ccccc2)c2ccccc21 | > 100 | – | – |

Continued, in another order:

| IC50 [1] [µM] | SMILES | IC50 (Swiss 3T3 (Mus musculus)) [µM] | further results |
| --- | --- | --- | --- |
| 40.5 | Cn1c(SSc2c(C(=O)Nc3ccccc3)c3cc(O)ccc3n2C)c(C(=O)Nc2ccccc2)c2cc(O)ccc21 | – | – |
| > 100 | Cc1ccc2c(c1)c(C(=O)Nc1ccccc1)c(SSc1c(C(=O)Nc3ccccc3)c3cc(C)ccc3n1C)n2C | 22 | – |
| > 100 | COc1cccc2c1c(C(=O)Nc1ccccc1)c(SSc1c(C(=O)Nc3ccccc3)c3c(OC)cccc3n1C)n2C | 1.9 | – |
| > 100 | Cn1c(SSc2ccccc2)c(C(=O)Nc2ccccc2)c2ccccc21 | – | – |
| 20 | CC(=O)Oc1cccc2c1c(C(=O)Nc1ccccc1)c(SSc1c(C(=O)Nc3ccccc3)c3c(OC(C)=O)cccc3n1C)n2C | – | – |
| > 100 | CN1C(=S)C(C(=O)Nc2ccccc2)c2cccnc21 (centres undefined) | – | – |
| > 100 | COc1ccc2c(c1)c(C(=O)Nc1ccccc1)c(SSc1c(C(=O)Nc3ccccc3)c3cc(OC)ccc3n1C)n2C | 20 | – |
| 9.9 | CC(=O)Oc1cccc2c(C(=O)Nc3ccccc3)c(SSc3c(C(=O)Nc4ccccc4)c4cccc(OC(C)=O)c4n3C)n(C)c12 | – | – |
| 10 | Cn1c(SSc2c(C(=O)Nc3ccccc3)c3ccccc3n2C)c(C(=O)Nc2ccccc2)c2ccccc21 | 12 | IC50 (KG-1): 12 µM; IC50 [2]: > 100 µM; IC50 (K562): 18 µM; IC50 [3]: > 100 µM; IC50 (A-431): 14 µM |
| 100 | Cn1c(SSc2c(C(=O)Nc3ccccc3)c3c(Cl)cccc3n2C)c(C(=O)Nc2ccccc2)c2c(Cl)cccc21 | – | – |
| 100 | Cn1c(SSc2c(C(=O)Nc3ccccc3)c3cccc(O)c3n2C)c(C(=O)Nc2ccccc2)c2cccc(O)c21 | – | – |

— ChEMBL document CHEMBL1127560, “Tyrosine kinase inhibitors. 3. Structure-activity relationships for inhibition of protein tyrosine kinases by nuclear-substituted derivatives of 2,2'-dithiobis(1-methyl-N-phenyl-1H-indole-3-carboxamide)” (J Med Chem, 1994)
